From ChEMBL document CHEMBL4177761, “Highlights of the Structure-Activity Relationships of Benzimidazole Linked Pyrrolidines Leading to the Discovery of the Hepatitis C Virus NS5A Inhibitor Pibrentasvir (ABT-530)” (J Med Chem, 2018)
Residue numbers refer to the chain shown, from its start. Values after ≈ are worked out from the molar mass of the structure shown.

How the values were obtained:
[1] = tested on: T1, Nonstructural protein 5A (Hepatitis C virus), Q5L478 [Y93N]; experiment: Inhibition of NS5A Y93N mutant in HuH7 cell infected HCV genotype 1b Con1 assessed as decrease in viral replication after 4 days by luciferase reporter gene assay relative to wild type protein; conditions: Hepatitis C virus (isolate Con1)
T1 sequence (whole entry): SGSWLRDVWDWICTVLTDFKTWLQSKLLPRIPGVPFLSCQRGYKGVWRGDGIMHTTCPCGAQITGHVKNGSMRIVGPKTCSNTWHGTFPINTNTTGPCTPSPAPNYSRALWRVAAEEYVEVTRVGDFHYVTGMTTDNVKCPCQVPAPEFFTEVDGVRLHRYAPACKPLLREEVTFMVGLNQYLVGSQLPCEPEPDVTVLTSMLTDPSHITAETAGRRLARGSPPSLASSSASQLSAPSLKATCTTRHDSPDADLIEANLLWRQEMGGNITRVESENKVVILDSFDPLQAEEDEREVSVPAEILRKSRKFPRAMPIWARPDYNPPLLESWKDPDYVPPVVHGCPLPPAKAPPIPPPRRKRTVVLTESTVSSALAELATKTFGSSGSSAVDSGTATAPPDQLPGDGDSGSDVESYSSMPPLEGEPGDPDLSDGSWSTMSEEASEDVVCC
Summary of the method: (§1)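 Stable subgenomic luciferase replicons in Huh-7 cells: genotype 1b-Con1 carrying NS5A Y93H or Y93N, tested alongside the wild-type replicon. Cells are incubated 4 days with compound in DMEM with 5% FBS. Luciferase read-out, EC50 from a 4-parameter logistic fit, expressed as fold change versus wild type.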

[2] = tested on: T2, Nonstructural protein 5A (Hepatitis C virus), Q5L478 [Y93C]; experiment: Inhibition of NS5A Y93C mutant in HuH7 cell infected HCV genotype 1a H77 assessed as decrease in viral replication after 4 days by luciferase reporter gene assay relative to wild type protein; conditions: Hepatitis C virus (isolate H77)
T2 sequence (whole entry): T1 sequence (whole entry) with N93C
Summary of the method: as §1, with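 “1a-H77” for “1b-Con1”, “NS5A substitutions M28T, Q30E, Q30R, Y93C,” for “NS5A”, “by” for “from a”, “and” for “expressed as”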

[3] = tested on: T3, Nonstructural protein 5A (Hepatitis C virus), Q5L478 [Y93H]; experiment: Inhibition of NS5A Y93H mutant in HuH7 cell infected HCV genotype 1b Con1 assessed as decrease in viral replication after 4 days by luciferase reporter gene assay relative to wild type protein; conditions: Hepatitis C virus (isolate Con1); summary of the method: as §1
T3 sequence (whole entry): T1 sequence (whole entry) with N93H

[4] = tested on: T3, Nonstructural protein 5A (Hepatitis C virus), Q5L478 [Y93H]; experiment: Inhibition of NS5A Y93H mutant in HuH7 cell infected HCV genotype 1a H77 assessed as decrease in viral replication after 4 days by luciferase reporter gene assay relative to wild type protein; conditions: Hepatitis C virus (isolate H77)
Summary of the method: as §1, with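 “1a-H77” for “1b-Con1”, “NS5A substitutions M28T, Q30E, Q30R, Y93C,” for “NS5A”, “by” for “from a”, “and” for “expressed as”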

[5] = biological target: T4, Nonstructural protein 5A (Hepatitis C virus) (UniProt Q5L478); experiment: Inhibition of NS5A Q30E mutant in HuH7 cell infected HCV genotype 1a H77 assessed as decrease in viral replication after 4 days by luciferase reporter gene assay relative to wild type protein; conditions: Hepatitis C virus (isolate H77)
T4 sequence (whole entry): T1 sequence (whole entry) with N93Y
Summary of the method: as §1, with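 “1a-H77” for “1b-Con1”, “NS5A substitutions M28T, Q30E, Q30R, Y93C,” for “NS5A”, “by” for “from a”, “and” for “expressed as”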

[6] = tested on: T1, Nonstructural protein 5A (Hepatitis C virus), Q5L478 [Y93N]; experiment: Inhibition of NS5A Y93N mutant in HuH7 cell infected HCV genotype 1a H77 assessed as decrease in viral replication after 4 days by luciferase reporter gene assay relative to wild type protein; conditions: Hepatitis C virus (isolate H77)
Summary of the method: as §1, with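 “1a-H77” for “1b-Con1”, “NS5A substitutions M28T, Q30E, Q30R, Y93C,” for “NS5A”, “by” for “from a”, “and” for “expressed as”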

[7] = biological target: T4, Nonstructural protein 5A (Hepatitis C virus); experiment: Inhibition of NS5A Q30R mutant in HuH7 cell infected HCV genotype 1a H77 assessed as decrease in viral replication after 4 days by luciferase reporter gene assay relative to wild type protein; conditions: Hepatitis C virus (isolate H77)
Summary of the method: as §1, with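 “1a-H77” for “1b-Con1”, “NS5A substitutions M28T, Q30E, Q30R, Y93C,” for “NS5A”, “by” for “from a”, “and” for “expressed as”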

[8] = biological target: T4, Nonstructural protein 5A (Hepatitis C virus); experiment: Inhibition of NS5A M28T mutant in HuH7 cell infected HCV genotype 1a H77 assessed as decrease in viral replication after 4 days by luciferase reporter gene assay relative to wild type protein; conditions: Hepatitis C virus (isolate H77)
Summary of the method: as §1, with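 “1a-H77” for “1b-Con1”, “NS5A substitutions M28T, Q30E, Q30R, Y93C,” for “NS5A”, “by” for “from a”, “and” for “expressed as”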

[9] = Lipophilicity, log D of the compound by HPLC method; assay type: physicochemical
[10] = Intrinsic clearance in rat microsomes; assay type: ADME, Microsome
[11] = Solubility of the compound by CLND method; assay type: physicochemical
[12] = Intrinsic clearance in human microsomes; assay type: ADME, Microsome
[13] = AUC (0 to infinity) in mouse at 3 mg/kg, po by LC-MS method; assay type: ADME, organism-based; parameters: dose 3 mg/kg, route oral, time infinity; conditions: in vivo
Summary of the method: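 Single dose, 3 mg/kg, in mouse or rat. IV vehicle: DMSO:Tween 80:PEG-400:D5W 2:5:20:73 (v/v). PO vehicle: Phosol 53 MCT:PEG-400:Poloxamer 124:Cremophor RH40 40:20:20:20 (w/w). Acetonitrile protein precipitation, then LC-MS/MS in negative-ion MRM against an internal standard; LOQ ~20 ng/mL.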

COC(=O)N[C@H](C(=O)N1CCC[C@H]1c1nc2ccc([C@H]3CC[C@H](c4ccc5nc([C@@H]6CCCN6C(=O)[C@@H](NC(=O)OC)C(C)C)[nH]c5c4)N3c3ccc(-c4ccccc4)cc3)cc2[nH]1)C(C)C
fold change (FC) [1]: 1
fold change (FC) [2]: 24
fold change (FC) [3]: 1
fold change (FC) [4]: 329
fold change (FC) [5]: 47
fold change (FC) [6]: 827
fold change (FC) [7]: 10

COC(=O)N[C@H](C(=O)N1CCC[C@H]1c1nc2cc(F)c([C@H]3CC[C@H](c4cc5[nH]c([C@@H]6CCCN6C(=O)[C@@H](NC(=O)OC)C6CCOCC6)nc5cc4F)N3c3cc(F)c(N4CCC(c5ccc(F)cc5)CC4)c(F)c3)cc2[nH]1)C1CCOCC1
fold change (FC) [4]: 2
fold change (FC) [5]: 1
fold change (FC) [6]: 2

COC(=O)N[C@H](C(=O)N1CCC[C@H]1c1nc2cc(F)c([C@H]3CC[C@H](c4cc5[nH]c([C@@H]6CCCN6C(=O)[C@@H](NC(=O)OC)[C@@H](C)OC)nc5cc4F)N3c3cc(F)c(N4CCC(c5ccccc5)CC4)c(F)c3)cc2[nH]1)[C@@H](C)OC
fold change (FC) [1]: 0.3
fold change (FC) [2]: 1
fold change (FC) [3]: 1
fold change (FC) [4]: 6
fold change (FC) [5]: 2
fold change (FC) [6]: 5
fold change (FC) [8]: 1
fold change (FC) [7]: 1

COC(=O)N[C@H](C(=O)N1CCC[C@H]1c1nc2cc([C@H]3CC[C@H](c4ccc5[nH]c([C@@H]6CCCN6C(=O)[C@@H](NC(=O)OC)C(C)C)nc5c4)N3c3cc(F)c(N4CCC(c5ccc(F)cc5)CC4)c(F)c3)ccc2[nH]1)C(C)C
logD [9]: 5.8
CLint scaled [10]: 53.3 mL/min/kg
solubility kinetic [11]: 0.9 µM (≈ 0.941 µg/mL)
CLint scaled [12]: < 25 mL/min/kg
AUC(0-inf) [13]: 4590 ng·h/mL

COC(=O)N[C@H](C(=O)N1CCC[C@H]1c1nc2cc([C@H]3CC[C@H](c4ccc5[nH]c([C@@H]6CCCN6C(=O)[C@@H](NC(=O)OC)C(C)C)nc5c4)N3c3cc(F)c(N4CCCCC4)c(F)c3)ccc2[nH]1)C(C)C
fold change (FC) [2]: 9
CLint scaled [10]: 187 mL/min/kg
fold change (FC) [3]: 1
solubility kinetic [11]: 0.7 µM (≈ 0.666 µg/mL)
fold change (FC) [4]: 241
fold change (FC) [5]: 134
fold change (FC) [6]: 510
fold change (FC) [8]: 5
CLint scaled [12]: 175 mL/min/kg
AUC(0-inf) [13]: 1790 ng·h/mL
fold change (FC) [7]: 13

COC(=O)N[C@H](C(=O)N1CCC[C@H]1c1nc2ccc([C@H]3CC[C@H](c4ccc5nc([C@@H]6CCCN6C(=O)[C@@H](NC(=O)OC)C(C)C)[nH]c5c4)N3c3ccc(C4CCCCC4)cc3)cc2[nH]1)C(C)C
fold change (FC) [2]: > 30
fold change (FC) [3]: 1
fold change (FC) [4]: > 577
fold change (FC) [5]: > 90
fold change (FC) [8]: > 17
fold change (FC) [7]: > 30

COC(=O)N[C@H](C(=O)N1CCC[C@H]1c1nc2cc([C@H]3CC[C@H](c4ccc5[nH]c([C@@H]6CCCN6C(=O)[C@@H](NC(=O)OC)C(C)C)nc5c4)N3c3cc(F)c(N4CCC(c5ccccc5)CC4)c(F)c3)ccc2[nH]1)C(C)C
CLint scaled [10]: 53.3 mL/min/kg
solubility kinetic [11]: 1.1 µM (≈ 1.13 µg/mL)
CLint scaled [12]: < 25 mL/min/kg
AUC(0-inf) [13]: 6830 ng·h/mL

COC(=O)N[C@H](C(=O)N1CCC[C@H]1c1nc2cc(F)c([C@H]3CC[C@H](c4cc5[nH]c([C@@H]6CCCN6C(=O)[C@@H](NC(=O)OC)C(C)C)nc5cc4F)N3c3cc(F)c(N4CCC(c5ccccc5)CC4)c(F)c3)cc2[nH]1)C(C)C
fold change (FC) [1]: 1
fold change (FC) [2]: 6
fold change (FC) [3]: 1
fold change (FC) [4]: 49
fold change (FC) [5]: 12
fold change (FC) [6]: 50
fold change (FC) [8]: 1
fold change (FC) [7]: 2

COC(=O)N[C@H](C(=O)N1CCC[C@H]1c1nc2ccc([C@H]3CC[C@H](c4ccc5nc([C@@H]6CCCN6C(=O)[C@@H](NC(=O)OC)C(C)C)[nH]c5c4)N3c3ccc(Cl)cc3)cc2[nH]1)C(C)C
fold change (FC) [2]: 22
fold change (FC) [3]: 1
fold change (FC) [4]: 670
fold change (FC) [5]: 83
fold change (FC) [6]: 1160
fold change (FC) [8]: 28
fold change (FC) [7]: 44

COC(=O)N[C@H](C(=O)N1CCC[C@H]1c1nc2ccc([C@H]3CC[C@H](c4ccc5nc([C@@H]6CCCN6C(=O)[C@@H](NC(=O)OC)C(C)C)[nH]c5c4)N3c3ccc(N4CCC(c5ccccc5)CC4)cc3)cc2[nH]1)C(C)C
logD [9]: 5.4
CLint scaled [10]: 46.7 mL/min/kg
solubility kinetic [11]: 0.82 µM (≈ 0.813 µg/mL)
CLint scaled [12]: < 25 mL/min/kg

COC(=O)N[C@H](C(=O)N1CCC[C@H]1c1nc2ccc([C@H]3CC[C@H](c4ccc5nc([C@@H]6CCCN6C(=O)[C@@H](NC(=O)OC)C(C)C)[nH]c5c4)N3c3cc(F)c(N4CCC(c5ccccc5)CC4)c(F)c3)cc2[nH]1)C(C)C
fold change (FC) [1]: 1
fold change (FC) [2]: 6
fold change (FC) [3]: 1
fold change (FC) [4]: 72
fold change (FC) [5]: 69
fold change (FC) [6]: 145
fold change (FC) [8]: 3
fold change (FC) [7]: 7

COC(=O)N[C@H](C(=O)N1CCC[C@H]1c1nc2ccc([C@H]3CC[C@H](c4ccc5nc([C@@H]6CCCN6C(=O)[C@@H](NC(=O)OC)C(C)C)[nH]c5c4)N3c3cc(F)c(N4CCC(c5ccc(F)cc5)CC4)c(F)c3)cc2[nH]1)C(C)C
fold change (FC) [2]: 3
fold change (FC) [3]: 2
fold change (FC) [4]: 20
fold change (FC) [5]: 20
fold change (FC) [6]: 25
fold change (FC) [8]: 2
fold change (FC) [7]: 3

COC(=O)N[C@H](C(=O)N1CCC[C@H]1c1nc2cc(F)c([C@H]3CC[C@H](c4cc5[nH]c([C@@H]6CCCN6C(=O)[C@@H](NC(=O)OC)C6CCOCC6)nc5cc4F)N3c3cc(F)c(N4CCC(c5ccccc5)CC4)c(F)c3)cc2[nH]1)C1CCOCC1
fold change (FC) [4]: 3
fold change (FC) [5]: 1
fold change (FC) [6]: 2
